ChEMBL document CHEMBL1149106, “Design, synthesis, and evaluation of aza-peptide epoxides as selective and potent inhibitors of caspases-1, -3, -6, and -8” (J Med Chem, 2004)
Activity calls are given as the source filed them. No cut-off for these calls is given here.

Legend:
Caspase-3 (Homo sapiens) [1] = target: T1, Caspase-3 (Homo sapiens) (UniProt P42574); assay: Second-order inhibition rate of caspase-3 was determined by progress curve method
T1 sequence (whole entry): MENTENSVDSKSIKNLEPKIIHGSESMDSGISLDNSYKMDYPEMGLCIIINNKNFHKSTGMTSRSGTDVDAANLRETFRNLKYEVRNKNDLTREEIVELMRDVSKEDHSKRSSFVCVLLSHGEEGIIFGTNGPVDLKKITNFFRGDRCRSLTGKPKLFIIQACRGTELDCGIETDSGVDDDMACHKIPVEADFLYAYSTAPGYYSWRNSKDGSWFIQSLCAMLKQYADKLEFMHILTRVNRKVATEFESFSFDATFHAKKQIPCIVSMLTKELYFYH
Method in brief: (§1)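 Caspases-3, -6 and -8 were assayed in 50 mM HEPES, 100 mM NaCl, 0.1% (w/v) CHAPS, 10% (w/v) sucrose and 10 mM DTT, pH 7.4. Substrate: Cbz-DEVD-AFC or Cbz-DEVD-AMC.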

Caspase-6 (Homo sapiens) [2] = target: T2, Caspase-6 (Homo sapiens) (UniProt P55212); assay: Second-order inhibition rate of caspase-6 was determined by progress curve method; method in brief: as §1
T2 sequence (whole entry): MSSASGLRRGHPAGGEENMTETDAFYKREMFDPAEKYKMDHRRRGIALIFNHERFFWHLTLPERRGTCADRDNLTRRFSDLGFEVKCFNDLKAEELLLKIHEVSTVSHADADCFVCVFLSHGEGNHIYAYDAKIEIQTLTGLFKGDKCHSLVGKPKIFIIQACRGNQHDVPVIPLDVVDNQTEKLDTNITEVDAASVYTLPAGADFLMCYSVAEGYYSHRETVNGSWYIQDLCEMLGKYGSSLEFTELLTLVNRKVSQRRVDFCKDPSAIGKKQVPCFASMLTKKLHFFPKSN

Caspase-8 (Homo sapiens) [3] = target: Caspase-8 (Homo sapiens) (UniProt Q14790); assay: Second-order inhibition rate of caspase-8 was determined by progress curve method; method in brief: as §1
Caspase-6 (Homo sapiens) [4] = target: T2, Caspase-6 (Homo sapiens); assay: Second-order inhibition rate of caspase-6 was determined by progress curve method; No inhibition; method in brief: as §1
Caspase-8 (Homo sapiens) [5] = target: Caspase-8 (Homo sapiens) (UniProt Q14790); assay: Second-order inhibition rate of caspase-8 was determined by progress curve method; No inhibition; method in brief: as §1
Caspase-1 (Homo sapiens) = target: T3, Caspase-1 (Homo sapiens) (UniProt P29466); assay: Second-order inhibition rate of caspase-1 was determined by progress curve method
T3 sequence (whole entry): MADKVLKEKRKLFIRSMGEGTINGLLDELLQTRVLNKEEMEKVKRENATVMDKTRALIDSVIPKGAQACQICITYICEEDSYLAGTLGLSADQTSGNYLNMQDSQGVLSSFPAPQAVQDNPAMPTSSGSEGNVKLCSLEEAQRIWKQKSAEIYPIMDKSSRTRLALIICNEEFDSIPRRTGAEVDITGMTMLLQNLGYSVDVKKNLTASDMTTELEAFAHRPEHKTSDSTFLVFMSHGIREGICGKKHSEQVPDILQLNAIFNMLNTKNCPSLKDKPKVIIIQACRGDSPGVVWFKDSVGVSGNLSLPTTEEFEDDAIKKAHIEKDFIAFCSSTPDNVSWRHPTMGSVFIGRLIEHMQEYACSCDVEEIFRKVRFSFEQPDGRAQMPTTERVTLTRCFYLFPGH
Method in brief: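 Caspase-1 assay buffer: 100 mM HEPES, 0.5 mM EDTA, 20% (v/v) glycerol, 5 mM DTT, pH 7.5. Substrate: Ac-YVAD-AMC.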

Caspase-3 (Homo sapiens) [6] = target: T1, Caspase-3 (Homo sapiens); assay: Second-order inhibition rate of caspase-3 was determined by progress curve method; No inhibition; method in brief: as §1

Sequence of Caspase-8 (Homo sapiens) (Q14790 217-374 limits assumed): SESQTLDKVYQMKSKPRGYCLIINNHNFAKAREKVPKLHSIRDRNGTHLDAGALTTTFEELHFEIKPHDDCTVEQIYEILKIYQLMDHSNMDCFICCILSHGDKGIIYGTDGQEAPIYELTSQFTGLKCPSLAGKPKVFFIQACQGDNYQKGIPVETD
Sequence of Caspase-8 (Homo sapiens) (Q14790 385-479 limits assumed): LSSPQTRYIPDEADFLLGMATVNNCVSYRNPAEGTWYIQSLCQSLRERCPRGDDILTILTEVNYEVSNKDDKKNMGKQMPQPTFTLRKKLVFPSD

Row | Structure (SMILES) | k2 (Caspase-3 (Homo sapiens) [1]) [M⁻¹ s⁻¹] | k2 (Caspase-6 (Homo sapiens) [2]) [M⁻¹ s⁻¹] | k2 (Caspase-8 (Homo sapiens) [3]) [M⁻¹ s⁻¹] | k2 (Caspase-6 (Homo sapiens) [4]) | k2 (Caspase-8 (Homo sapiens) [5]) | k2 (Caspase-1 (Homo sapiens)) [M⁻¹ s⁻¹] | k2 (Caspase-3 (Homo sapiens) [6])
1 | CC(C)C[C@H](NC(=O)OCc1ccccc1)C(=O)NC(CCC(=O)O)C(=O)N[C@H](C(=O)NN(CC(=O)O)C(=O)[C@H]1O[C@@H]1C(=O)NCCc1ccccc1)[C@@H](C)O (some centres undefined) | 2550 | 10000 | 53300 |  |  |  | 
2 | CC(C)[C@H](NC(=O)OCc1ccccc1)C(=O)NN(CC(=O)O)C(=O)[C@H]1O[C@@H]1c1ccc(Cl)cc1 | 145 |  |  | inactive | inactive |  | 
3 | CC(C)[C@H](NC(=O)CCc1ccccc1)C(=O)N[C@@H](C)C(=O)NN(CC(=O)O)C(=O)[C@H]1O[C@@H]1C(=O)N[C@@H](Cc1ccc(O)cc1)C(N)=O | 87 | 11 | 125 |  |  | 3250 | 
4 | CC(C)[C@H](NC(=O)CCc1ccccc1)C(=O)N[C@@H](C)C(=O)NN(CC(=O)O)C(=O)[C@@H]1O[C@H]1C(=O)NCC(O)c1ccccc1 (some centres undefined) |  |  |  | inactive | inactive | 400 | inactive
5 | CC(C)[C@H](NC(=O)CCc1ccccc1)C(=O)N[C@@H](C)C(=O)NN(CC(=O)O)C(=O)[C@@H]1O[C@H]1C(=O)NCc1ccccc1 |  |  |  | inactive | inactive | 1630 | inactive
6 | CCOC(=O)[C@@H]1O[C@H]1C(=O)N(CC(=O)O)NC(=O)[C@@H](NC(=O)[C@H](CCC(=O)O)NC(=O)[C@@H](NC(=O)OCc1ccccc1)[C@@H](C)CC)[C@@H](C)O | 2630 | 34000 | 8800 |  |  | 13300 | 
7 | CC(C)[C@H](NC(=O)[C@H](CCC(=O)O)NC(=O)OCc1ccccc1)C(=O)NN(CC(=O)O)C(=O)[C@H]1O[C@@H]1C(=O)NCCc1ccccc1 | 27300 | 3130 | 72700 |  |  | 41100 | 
8 | CC(C)[C@H](NC(=O)[C@H](CCC(=O)O)NC(=O)OCc1ccccc1)C(=O)NN(CC(=O)O)C(=O)[C@@H]1O[C@H]1C(=O)N[C@@H](Cc1ccccc1)C(N)=O | 470 | 25 |  |  |  | 1040 | 
9 | CC(C)[C@H](NC(=O)CCc1ccccc1)C(=O)N[C@@H](C)C(=O)NN(CC(=O)O)C(=O)[C@H]1O[C@@H]1C(=O)OCCc1ccccc1 | 2110 | 240 | 3780 |  |  | 56600 | 
10 | CC(C)[C@H](NC(=O)OCc1ccccc1)C(=O)NN(CC(=O)O)C(=O)[C@H]1O[C@@H]1C(=O)O | 1110 | 90 | 370 |  |  |  | 
11 | CC(C)C[C@H](NC(=O)OCc1ccccc1)C(=O)NC(CCC(=O)O)C(=O)N[C@H](C(=O)NN(CC(=O)O)C(=O)[C@H]1O[C@@H]1C(=O)OCc1ccccc1)[C@@H](C)O (some centres undefined) | 3520 | 10300 | 72700 |  |  | 43500 | 
12 | CC(C)[C@H](NC(=O)C(CCC(=O)O)NC(=O)[C@H](CC(=O)O)NC(=O)OCc1ccccc1)C(=O)NN(CC(=O)O)C(=O)[C@H]1O[C@@H]1C(=O)NCc1ccccc1 (some centres undefined) | 1.09e+06 | 6000 | 84400 |  |  | 25400 | 
13 | CC(C)[C@H](NC(=O)CCc1ccccc1)C(=O)N[C@@H](C)C(=O)NN(CC(=O)O)C(=O)[C@@H]1O[C@H]1C(=O)OCc1ccccc1 |  | 15 | 185 |  |  | 1860 | inactive
14 | CCOC(=O)[C@@H]1O[C@H]1C(=O)N(CC(=O)O)NC(=O)[C@H](C)NC(=O)[C@@H](NC(=O)CCc1ccccc1)C(C)C |  |  |  | inactive | inactive | 6290 | inactive
15 | CC(C)[C@H](NC(=O)CCc1ccccc1)C(=O)N[C@@H](C)C(=O)NN(CC(=O)O)C(=O)[C@@H]1O[C@H]1C(=O)N[C@@H](C)C(=O)NCc1ccccc1 |  |  |  | inactive | inactive | 270 | inactive
16 | CC(C)[C@H](NC(=O)CCc1ccccc1)C(=O)N[C@@H](C)C(=O)NN(CC(=O)O)C(=O)[C@H]1O[C@@H]1C(=O)NCCc1ccccc1 | 1110 | 130 | 10100 |  |  | 17100 | 

Row | Structure (SMILES) | k2 (Caspase-3 (Homo sapiens) [1]) [M⁻¹ s⁻¹] | k2 (Caspase-6 (Homo sapiens) [2]) [M⁻¹ s⁻¹] | k2 (Caspase-8 (Homo sapiens) [3]) [M⁻¹ s⁻¹] | k2 (Caspase-6 (Homo sapiens) [4]) | k2 (Caspase-8 (Homo sapiens) [5]) | k2 (Caspase-1 (Homo sapiens)) [M⁻¹ s⁻¹] | k2 (Caspase-3 (Homo sapiens) [6])
17 | CC(C)[C@H](NC(=O)CCc1ccccc1)C(=O)N[C@@H](C)C(=O)NN(CC(=O)O)C(=O)[C@H]1O[C@@H]1C(=O)N[C@@H](Cc1ccccc1)C(N)=O | 625 | 65 | 390 |  |  | 32700 | 
18 | CC[C@H](C)[C@H](NC(=O)OCc1ccccc1)C(=O)N[C@@H](CCC(=O)O)C(=O)N[C@H](C(=O)NN(CC(=O)O)C(=O)[C@@H]1O[C@H]1C(=O)OCc1ccccc1)[C@@H](C)O | 3110 | 45400 | 4560 |  |  | 13000 | 
19 | CC(C)[C@H](NC(=O)OCc1ccccc1)C(=O)NN(CC(=O)O)C(=O)[C@H]1O[C@@H]1CCc1ccccc1 | 310 | 44 | 180 |  |  |  | 
20 | CCNC(=O)[C@H]1O[C@@H]1C(=O)N(CC(=O)O)NC(=O)[C@H](C)NC(=O)[C@@H](NC(=O)CCc1ccccc1)C(C)C | 1910 | 142 | 6050 |  |  |  | 
21 | CC(C)[C@H](NC(=O)C(CCC(=O)O)NC(=O)[C@H](CC(=O)O)NC(=O)OCc1ccccc1)C(=O)NN(CC(=O)O)C(=O)[C@H]1O[C@@H]1C(=O)N[C@@H](Cc1ccccc1)C(N)=O (some centres undefined) | 722000 | 6140 | 29600 |  |  | 9250 | 
22 | CC[C@H](C)[C@H](NC(=O)OCc1ccccc1)C(=O)N[C@@H](CCC(=O)O)C(=O)N[C@H](C(=O)NN(CC(=O)O)C(=O)[C@H]1O[C@@H]1C(=O)OCc1ccccc1)[C@@H](C)O | 9500 | 86200 | 58500 |  |  | 45800 | 
23 | CC(C)C[C@H](NC(=O)[C@H]1O[C@@H]1C(=O)N(CC(=O)O)NC(=O)[C@H](C)NC(=O)[C@@H](NC(=O)CCc1ccccc1)C(C)C)C(N)=O | 420 | 71 | 315 |  |  | 26100 | 
24 | CC(C)[C@H](NC(=O)CCc1ccccc1)C(=O)N[C@@H](C)C(=O)NN(CC(=O)O)C(=O)[C@@H]1O[C@H]1C(=O)N[C@@H](Cc1ccccc1)C(N)=O |  |  |  | inactive | inactive | 330 | inactive
25 | CCOC(=O)[C@H]1O[C@@H]1C(=O)N(CC(=O)O)NC(=O)[C@@H](NC(=O)OCc1ccccc1)C(C)C | 3650 | 350 | 1260 |  |  |  | 
26 | CC(C)[C@H](NC(=O)CCc1ccccc1)C(=O)N[C@@H](C)C(=O)NN(CC(=O)O)C(=O)[C@H]1O[C@@H]1C(=O)NCc1ccccc1 | 1610 | 155 | 9360 |  |  | 65900 | 
27 | CC[C@H](C)[C@H](NC(=O)OCc1ccccc1)C(=O)N[C@@H](CCC(=O)O)C(=O)N[C@H](C(=O)NN(CC(=O)O)C(=O)[C@@H]1O[C@H]1C(=O)NCc1ccccc1)[C@@H](C)O | 6500 | 60100 | 6500 |  |  | 18100 | 
28 | CC[C@H](C)[C@H](NC(=O)OCc1ccccc1)C(=O)N[C@@H](CCC(=O)O)C(=O)N[C@H](C(=O)NN(CC(=O)O)C(=O)[C@@H]1O[C@H]1C(=O)N[C@@H](C)C(=O)NCc1ccccc1)[C@@H](C)O | 3050 | 38200 | 56000 |  |  |  | 
29 | CC(C)[C@H](NC(=O)CCc1ccccc1)C(=O)N[C@@H](C)C(=O)NN(CC(=O)O)C(=O)[C@H]1O[C@@H]1C(=O)NCC(O)c1ccccc1 (some centres undefined) | 510 | 63 | 4090 |  |  | 12200 | 
30 | CC(C)[C@H](NC(=O)CCc1ccccc1)C(=O)N[C@@H](C)C(=O)NN(CC(=O)O)C(=O)[C@H]1O[C@@H]1C(=O)N[C@@H](C)C(=O)NCc1ccccc1 | 260 | 25 | 140 |  |  | 13400 | 
31 | CC(C)[C@H](NC(=O)C(CCC(=O)O)NC(=O)[C@H](CC(=O)O)NC(=O)OCc1ccccc1)C(=O)NN(CC(=O)O)C(=O)[C@H]1O[C@@H]1C(=O)OCc1ccccc1 (some centres undefined) | 1.91e+06 | 12700 | 188000 |  |  | 54700 | 
32 | CC(C)C[C@H](NC(=O)OCc1ccccc1)C(=O)NC(CCC(=O)O)C(=O)N[C@H](C(=O)NN(CC(=O)O)C(=O)[C@H]1O[C@@H]1C(=O)N[C@@H](C)C(=O)NCc1ccccc1)[C@@H](C)O (some centres undefined) | 1280 | 6660 | 44800 |  |  |  | 
